Measured values from article PMC4629265 (Acta Pharmaceutica Sinica. B, 2015).

Columns and labels:
Assay type in all cases: cell-based
[1] = tested on: Vero cells; assay: Cytotoxicity on Vero cells, CPE method; settings: 3 d
Method in brief: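 Vero cells were seeded at 3×10⁴ cells/well and incubated overnight. Test compounds were then added at different concentrations in triplicate and incubated 3 d, with cytotoxicity scored by CPE. TC50, the concentration inhibiting 50% of cell growth versus untreated controls, was calculated by Reed and Muench.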

[2] = Cytotoxicity in Huh7.5 cells, MTT assay; settings: human
Method in brief: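 Huh7.5 cells were plated at 1×10⁴ cells/well. After 6 h the medium was replaced with fresh medium containing test compound at various concentrations. Viability was read by MTT at 96 h, and CC50 was calculated by the Reed & Muench method.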

[3] = tested on: HCV; assay: Anti-HCV assay in infected Huh7.5 cells, HCV RNA by RT-PCR; settings: Hepatitis C virus, Huh7.5, 96 h, read-out: IC50 (anti-HCV activity)
Method in brief: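 Huh7.5 cells (DMEM, 10% inactivated FBS) were seeded at 3×10⁴ cells/cm². After 6 h they were infected with chimeric J6/JFH/JC1 HCV stock (45 u/cell) and given test compound at the same time, with an NS3/4A protease inhibitor as positive control. At 96 h, intracellular total RNA was extracted and HCV RNA quantified by one-step RT-PCR. IC50 was calculated by Reed & Muench.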

[4] = tested on: EV71 (strain SZ-98); assay: Anti-EV71 assay in Vero cells, CPE method; settings: EV71 strain SZ-98, Vero cells
Method in brief: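 Vero cells (MEM, 10% FBS) at 3×10⁴ cells/well were infected with 100TCID50 EV71 strain SZ-98. Test compounds were added immediately at various concentrations and incubated another 48 h. Cytopathic effect was scored, with pirodavir as positive control. IC50 was determined by the Reed and Muench method.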

| IC50 [3] [µM] | Compound | TC50 [1] [µM] | CC50 at 96 h [2] [µM] | anti-EV71 activity (in words) [4] |
| --- | --- | --- | --- | --- |
| – | CCC(=O)Nc1cc(C(=O)Nc2ccc(C(C)C)cc2)ccc1OC [Compound 22, N-(4-Iso-propylphenyl)-4-methoxy-3-propionamidobenzamide] | >65.35 | – | – |
| 0.57 | CCC(=O)Nc1cc(C(=O)Nc2ccc(C(C)(C)C)cc2)ccc1OC [Compound 23, N-(4-tert-Butylphenyl)-4-methoxy-3-propionamidobenzamide] | 36.24 ± 0.00 | 30.7 ± 1.25 | – |
| – | CCCCc1ccc(NC(=O)c2ccc(OC)c(NC(=O)CC)c2)cc1 [Compound 24, N-(4-Butylphenyl)-4-methoxy-3-propionamidobenzamide] | 36.24 ± 0.00 | – | – |
| 2.36 ± 0.12 | CCC(=O)Nc1cc(C(=O)Nc2ccc(C3CCCCC3)cc2)ccc1OC [Compound 25, N-(4-Cyclohexylphenyl)-4-methoxy-3-propionamidobenzamide] | – | 122 ± 2.6 | – |
| – | CCC(=O)Nc1cc(C(=O)Nc2ccc(C#N)cc2)ccc1OC [Compound 26, N-(4-Cyanophenyl)-4-methoxy-3-propionamidobenzamide] | 297.67 | – | – |
| – | CCC(=O)Nc1cc(C(=O)Nc2ccc(N3CCN(C)CC3)cc2)ccc1OC [Compound 27, N-(4-(4-Methylpiperazin-1-yl)phenyl)-4-methoxy-3-propionamidobenzamide] | 291.60 ± 0.00 | – | did not display antiviral activity |
| – | CNc1cc(C(=O)Nc2cccc(Cl)c2)ccc1OC [Compound 28, N-(3-Chlorophenyl)-4-methoxy-3-(methylamino)benzamide] | 110.50 ± 0.00 | – | – |
| – | CCc1ccc(NC(=O)c2ccc(OC)c(NC)c2)cc1 [Compound 29, N-(4-Ethylphenyl)-4-methoxy-3-(methylamino)benzamide] | >26.09 | – | – |
| – | CNc1cc(C(=O)Nc2ccc(C(C)C)cc2)ccc1OC [Compound 30, N-(4-iso-propylphenyl)-4-methoxy-3-(methylamino)benzamide] | >8.29 | – | – |
| 32 ± 2.14 | CNc1cc(C(=O)Nc2ccc(C(C)(C)C)cc2)ccc1OC [Compound 31, N-(4-tert-Butylphenyl)-4-methoxy-3-(methylamino)benzamide] | 34.23 ± 0.00 | 56.6 ± 4.2 | – |
| – | CCCCc1ccc(NC(=O)c2ccc(OC)c(NC)c2)cc1 [Compound 32, N-(4-Butylphenyl)-4-methoxy-3-(methylamino)benzamide] | 41.12 ± 0.00 | – | – |
| 34.6 ± 3.1 | CNc1cc(C(=O)Nc2ccc(C3CCCCC3)cc2)ccc1OC [Compound 33, N-(4-Cyclohexylphenyl)-4-methoxy-3-(methylamino)benzamide] | – | 40 ± 7.25 | – |
| – | CNc1cc(C(=O)Nc2ccc(C#N)cc2)ccc1OC [Compound 34, N-(4-Cyanophenyl)-4-methoxy-3-(methylamino)benzamide] | >79.07 | – | – |
| – | CCC(=O)Nc1cc(C(=O)Nc2ccc(Cl)cc2)ccc1O [Compound 35, N-(4-Chlorophenyl)-4-hydroxy-3-propionamidobenzamide] | 100.79 ± 0.00 | – | – |
| – | CCC(=O)Nc1cc(C(=O)Nc2ccc(C(C)(C)C)cc2)ccc1O [Compound 36, N-(4-tert-Butylphenyl)-4-hydroxy-3-propionamidobenzamide] | 86.08 ± 0.00 | – | – |
| 7.12 ± 2.48 | CCC(=O)Nc1cccc(C(=O)Nc2ccc(Cl)cc2)c1 [Compound 41, N-(4-Chlorophenyl)-3-propionamidobenzamide] | 106.12 ± 0.00 | > 200 | – |
| 19.5 ± 7.18 | CNc1cccc(C(=O)Nc2ccc(Cl)cc2)c1 [Compound 42, N-(4-Chlorophenyl)-3-(methylamino)benzamide] | >28.5 | 164 ± 9.84 | – |
| – | CCC(=O)Nc1cc(C(=O)CNc2ccc(C)cc2)ccc1OC [Compound 49, N-(2-Methoxy-5-(2-(p-tolylamino)acetyl)phenyl)propionamide] | 98.31 | – | inactive |
| – | CCC(=O)Nc1cc(C(=O)CNc2ccc(C(C)(C)C)cc2)ccc1OC [Compound 50, N-(5-(2-((4-(tert-Butyl)phenyl)amino)acetyl)-2-methoxyphenyl)propionamide] | >20.14 | – | inactive |
| – | CNc1cc(C(=O)CNc2ccccc2)ccc1OC [Compound 54, 1-(4-Methoxy-3-(methylamino)phenyl)-2-(phenylamino)ethanone] | 167.11 ± 34.70 | – | inactive |
| – | CNc1cc(C(=O)CNc2ccc(Cl)cc2)ccc1OC [Compound 55, 2-((4-Chlorophenyl)amino)-1-(4-methoxy-3-(methylamino)phenyl)ethanone] | 73.10 ± 0.00 | – | inactive |
| – | CCOC(=O)c1ccc(OCCC2CCN(c3ccc(C)nn3)CC2)cc1 [Pirodavir, pirodavir, reference compound] | 49.78 ± 3.96 | – | – |
| 0.01 | CCC[C@H](NC(=O)[C@@H]1[C@H]2CCC[C@H]2CN1C(=O)[C@@H](NC(=O)[C@@H](NC(=O)c1cnccn1)C1CCCCC1)C(C)(C)C)C(=O)C(=O)NC1CC1 [VX-950, telaprevir, reference compound] | – | 21.3 ± 4.7 | – |
| – | N-(2,3-Dihydrobenzo[b][1,4]dioxin-6-yl)-4-methyl-3-(methylamino)benzamide [Compound 44] | 322.65 ± 0.00 | – | poor |
| – | N-(2,3-Dihydrobenzo[b][1,4]dioxin-6-yl)-4-methyl-3-propionamidobenzamide [Compound 43] | 196.10 ± 0.00 | – | poor |
